S1P4 agonist – agonists of human S1P4 receptor; activation, % at 4.98 µM; O95977; 220,000 tested, 0.35% active; S1P4-expressing cell line, agonist reporter assay; in the data active = activation above about 11%
Target sequence (O95977 whole entry, looked up): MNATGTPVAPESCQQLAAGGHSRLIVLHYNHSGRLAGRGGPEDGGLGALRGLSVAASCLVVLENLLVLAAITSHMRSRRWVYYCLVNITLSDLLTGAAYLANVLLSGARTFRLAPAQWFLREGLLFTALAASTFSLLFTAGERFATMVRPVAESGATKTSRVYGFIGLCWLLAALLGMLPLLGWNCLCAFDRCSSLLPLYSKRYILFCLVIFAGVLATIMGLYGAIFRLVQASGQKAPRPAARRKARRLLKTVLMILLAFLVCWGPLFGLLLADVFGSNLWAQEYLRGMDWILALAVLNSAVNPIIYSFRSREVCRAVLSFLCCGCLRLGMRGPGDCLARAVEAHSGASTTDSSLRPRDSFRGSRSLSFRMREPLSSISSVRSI
NPY Y1 blocker – NPY-Y1 (human) receptor antagonism | HEK293-CNG Y1 cells, membrane potential fluorescence; NPY at EC95, then isoproterenol | inhibition, % at 3.6 µM | 200,000 tested, 1% active | AID 1040;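 active = inhibition above the campaign mean inhibition of all tested compounds plus 3 SD, cut at about 20% in these data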
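Material: HEK293 cells co-expressing NPY Y1 receptor and cyclic-nucleotide gated channel. Timing: compound incubation 1 h at room temperature, readout 45 min post-stimulation. Signal: fluorescence, membrane potential probe.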
NPY-Y1 PAM-ag – potentiates or activates human NPY-Y1 receptor. NPY-Y1 expressing cells, potentiator/agonist activation. activation, % at 3.6 µM. 220,000 tested, 0.37% active. AID 1304; in the data active = activation above about 33%, passing the limit was not always enough;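 note: cells stimulated with NPY at EC10 then isoproterenol at EC100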
NPY2 pot ag – potentiators or agonists of human neuropeptide Y receptor Y2. activation, % at 3.6 µM. cells expressing NPY-Y2, potentiator/agonist read-out. P49146. AID 1359. 220,000 tested, 0.45% active; in the data active = activation above about 27%;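 note: cells stimulated with NPY near EC25 plus isoproterenol at EC100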
Target sequence (P49146 whole entry, looked up): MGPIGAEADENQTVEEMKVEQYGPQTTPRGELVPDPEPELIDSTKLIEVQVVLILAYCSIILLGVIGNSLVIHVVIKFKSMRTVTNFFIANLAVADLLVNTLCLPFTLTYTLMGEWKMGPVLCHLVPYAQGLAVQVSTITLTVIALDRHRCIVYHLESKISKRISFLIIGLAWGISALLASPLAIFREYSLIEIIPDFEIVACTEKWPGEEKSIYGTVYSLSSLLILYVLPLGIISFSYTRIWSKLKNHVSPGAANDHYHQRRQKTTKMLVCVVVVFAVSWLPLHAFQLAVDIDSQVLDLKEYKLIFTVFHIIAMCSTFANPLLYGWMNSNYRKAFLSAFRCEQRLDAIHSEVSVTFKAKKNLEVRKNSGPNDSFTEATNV
NPY Y2 blocker – antagonists of human neuropeptide Y receptor Y2; P49146; NPY-Y2 expressing cells, antagonist mode; inhibition, % at 2.7 µM; 140,000 tested, 0.99% active; in the data active = inhibition above about 17%
S1P4 antag – blocks the human S1P4 receptor. S1P4-expressing cells, antagonist mode, reporter read-out. inhibition, % at 4.98 µM. 220,000 tested, 0.26% active; in the data active = inhibition above about 29%
NPY1 antag conf – human NPY-Y1 antagonism, confirmation | shares compounds with NPY Y1 blocker | HEK293-CNG NPY-Y1, membrane potential fluorescence, cAMP; NPY challenge against isoproterenol-raised cAMP | inhibition, % at 3.6 µM | AID 1254 | 1,200 tested, 21% active; in the data active = inhibition above about 20%
NPY-Y2 antag ct – antagonizes human NPY-Y2, counter-screen to NPY-Y1 antagonists. shares compounds with NPY Y1 blocker. HEK293 NPY-Y2 CNG membrane potential fluorescence, antagonism; cells given NPY, then isoproterenol. inhibition, % at 3.6 µM. 1,200 tested, 28% active. AID 1255; in the data active = inhibition above about 17%
NPY-Y1 pot conf – human NPY-Y1 potentiation or agonism, confirmation; shares compounds with NPY-Y1 PAM-ag; cell-based NPY-Y1 potentiator/agonist assay; activation, % at 3.6 µM; 280 tested, 20% active; in the data active = activation above about 45%;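 note: cells challenged with NPY at its EC10 plus isoproterenol stimulus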
NPY-Y2 counter – potentiates or activates NPY-Y2, counter-screen for NPY-Y1 hits | HEK293-CNG cells, membrane-potential fluorescence (FLIPR), 1536-well | 280 tested, 20% active | AID 1649 | activation, % at 3.6 µM | shares compounds with NPY-Y1 PAM-ag
NPY-Y1 agonist – counter-screen for NPY-Y1 potentiators: agonists of human NPY-Y1 | shares compounds with NPY-Y1 PAM-ag | HEK293 Y1-CNGC, membrane potential fluorescence, agonist mode | activation, % at 3.6 µM | 280 tested, 50% active | AID 1697;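 active = percent activation above the mean of DMSO-only control wells plus 3 SD of those wells, cut at about 18% in these data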;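 note: cells challenged with isoproterenol plus Ro 20-1724 with no NPY in test wells; Y1 agonism lowers isoproterenol-driven cAMP and reduces probe fluorescence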
NPY-Y2 ag – activates human NPY-Y2, counter-screen for NPY-Y1 hits; AID 1698; shares compounds with NPY-Y1 PAM-ag; 280 tested, 67% active; HEK293 Y2-CNGC, membrane potential fluorescence, agonist mode; activation, % at 3.6 µM;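 active = activation above the solvent-only control wells' mean plus 3 SD, cut at about 11% in these data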;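 note: agonism lowers cAMP so well fluorescence drops in active wells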
CNGC counter – counter-screen for NPY-Y1 potentiators or agonists: CNG channel inhibitors; inhibition, % at 3.6 µM; AID 1704; shares compounds with NPY-Y1 PAM-ag; 280 tested, 42% active; HEK293-CNG parental, isoproterenol cAMP, membrane potential fluorescence;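 active = inhibition above the mean of stimulated solvent-only control wells plus 3 SD, cut at about 22% in these data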
NPY-Y2 confirm – human NPY-Y2 potentiation or agonism, confirmation; activation, % at 3.6 µM; cell-based NPY-Y2 potentiator/agonist assay; 450 tested, 20% active; AID 1539; shares compounds with NPY2 pot ag
NPY-Y1 counter – NPY-Y1 potentiation or agonism as NPY-Y2 counter-screen; shares compounds with NPY2 pot ag; Y1 HEK293-CNG cells, membrane potential fluorescence; activation, % at 3.6 µM; 450 tested, 20% active; AID 1651; in the data active = activation above about 45%;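 note: cells stimulated with submaximal NPY then isoproterenol with phosphodiesterase inhibitor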
NPY-Y1 agonist 2 – human NPY-Y1 agonism as NPY-Y2 potentiator counter-screen; shares compounds with NPY2 pot ag; HEK293 Y1-CNGC, membrane potential fluorescence; activation, % at 3.6 µM; 450 tested, 37% active; AID 1702;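 active = activation above the mean of DMSO-only control wells plus 3 SD, cut at about 18% in these data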;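 note: cells stimulated with 1 µM isoproterenol plus the PDE inhibitor Ro 20-1724; Y1 agonists lower the membrane potential dye signal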
CNGC inhibitor – blocks CNG channel activity, counter-screen for NPY-Y2 potentiators | shares compounds with NPY2 pot ag | 450 tested, 32% active | HEK293-CNG parental, isoproterenol cAMP, membrane potential fluorescence | inhibition, % at 3.6 µM;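 active = inhibition above the control-well mean plus 3 SD of those wells, cut at about 22% in these data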
NPY-Y2 ag 2 – counter-screen for NPY-Y2 potentiators: agonists of human NPY-Y2. shares compounds with NPY2 pot ag. HEK293 Y2/CNGC cells, membrane potential fluorescence, agonist mode. activation, % at 3.6 µM. 450 tested, 56% active. AID 1710;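 active = activation above the mean of solvent-only control wells plus 3 SD, cut at about 10% in these data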;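 note: cells stimulated by isoproterenol with no NPY added so direct agonism is tested; agonism lowers probe fluorescence through less cAMP and CNG channel opening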
A number is an active result; i = inactive; nt = no result given. Hits are enriched below; roughly 2.4% of the tested compounds scored in any of these assays. Cut-off read from the data, not from the text of the source, unless noted: active = activation above about 33%; inactive = the rest.

SMILES | S1P4 agonist | NPY Y1 blocker | NPY-Y1 PAM-ag | NPY2 pot ag | NPY Y2 blocker | S1P4 antag | NPY1 antag conf | NPY-Y2 antag ct | others
Cc1ccccc1C(O)(Cc1ccccc1)C1CN2CCC1CC2 (stereo not drawn) | i | 20.9 | i | i | i | i | i | i
CN(C)C(Cc1ccccc1)C(=O)c1ccc(-c2ccccc2)cc1 (stereo not drawn) | i | 27.1 | i | i | i | i | i | i
Cc1cc(NCCN)nc2ccccc12 | i | 20.8 | i | i | i | i | i | i
CN1CCC(N(C)c2nc(-c3ccc([N+](=O)[O-])cc3)nc3ccccc23)CC1 | i | i | i | i | i | i | nt | nt
O=C(c1ccco1)c1cn(Cc2ccccc2)c2ccccc12 | i | i | i | i | i | i | nt | nt
Fc1ccccc1CNC1CN2CCC1CC2 (stereo not drawn) | i | i | i | i | nt | i | nt | nt
COc1ccc(O)c2c(=O)c3c(OC)cc4c(c3oc12)C1C=COC1O4 (stereo not drawn) | i | nt | 55.8 | i | nt | i | nt | nt | NPY-Y1 pot conf=72.8;NPY-Y2 counter=62.6;NPY-Y1 agonist=69.0;NPY-Y2 ag=63.7;CNGC counter=66.9
c1ccc2c(CNC3CCCCCC3)c[nH]c2c1 | i | i | i | i | i | i | nt | nt
CCCC(=O)c1c(O)[nH]c(=O)[nH]c1=O | i | i | i | i | i | i | nt | nt
CN(CC1COc2ccccc2O1)c1nc(-c2cccnc2)nc2ccccc12 (stereo not drawn) | i | 21.9 | i | i | i | i | i | i
O=C1Nc2ccccc2/C1=C/c1nc2ccccc2c(=O)n1-c1ccc(O)cc1 | i | nt | i | 42 | nt | i | nt | nt | NPY-Y2 confirm=33;NPY-Y1 counter=i;NPY-Y1 agonist 2=29;CNGC inhibitor=35;NPY-Y2 ag 2=33
Cc1cc(C(=O)CS(=O)c2ccc(F)cc2)cc(C)c1OC(=O)N(C)C (stereo not drawn) | i | i | i | i | nt | i | nt | nt
COP(=O)(OC)C1(O)C(=O)Nc2ccc(Br)cc21 (stereo not drawn) | i | i | i | i | i | i | nt | nt
CCOc1cc(C2NCc3ccccc3-n3cccc32)ccc1O (stereo not drawn) | i | 22.1 | i | i | i | i | i | i
CCOC(=O)C1(CCc2ccccc2)CCN(C2CCSCC2)CC1 | i | 22.9 | i | i | nt | i | i | i
CC12CC[C@H]3[C@@H](CCC4(O)C[C@H](O)CCC34/C=N/NC(=O)c3ccccc3Cl)C1(O)CCC2C1=CC(=O)OC1 (stereo partly drawn) | i | nt | i | i | nt | i | nt | nt
O=c1c2cc(Br)ccc2[nH]c(=S)n1-c1ccccc1 | i | i | i | i | nt | i | nt | nt
O=c1[nH]c(=O)n(-c2cccc3ccccc23)c(O)c1/C=N/N1CCCCC1c1cccnc1 (stereo not drawn) | i | 25.4 | i | i | i | i | i | i
C=C(C)CN1CC[C@]23c4c5ccc(O)c4O[C@H]2c2[nH]c4ccccc4c2C[C@@]3(O)C1C5 | i | i | i | i | nt | i | nt | nt
Cc1ccsc1C(=O)C1CCCN(Cc2cccn2-c2ccccn2)C1 (stereo not drawn) | i | 28.6 | i | i | nt | i | 20.8 | 24.5
O=C(CNC(=O)OCc1ccccc1)Nc1ccc(Br)cc1C(=O)c1ccccc1Cl | i | i | i | i | i | i | nt | nt
Fc1c(F)c(F)c(N2CCNCC2)c(F)c1F | i | i | i | i | nt | i | nt | nt
CC(C)(C)N(NC(=O)c1ccccc1)C(=O)c1ccccc1 | i | i | i | i | i | i | nt | nt
Cc1ccc(C(=O)c2cc(Br)ccc2N)cc1 | i | i | i | i | nt | i | nt | nt
COc1ccc(S(=O)(=O)N2CC3CC(C2)c2cccc(=O)n2C3)cc1 (stereo not drawn) | i | i | i | i | nt | i | nt | nt
CN(C)c1ccc(-[n+]2c(-c3ccccc3)cc(-c3ccccc3)cc2-c2ccccc2)cc1 | i | 50.5 | i | 50.7 | nt | i | 35.1 | 17.8 | NPY-Y2 confirm=i;NPY-Y1 counter=i;NPY-Y1 agonist 2=i;CNGC inhibitor=i;NPY-Y2 ag 2=11.8
COc1cccc(C(=O)C2CCCN(Cc3ccc4nonc4c3)C2)c1 (stereo not drawn) | i | 29.1 | i | i | nt | i | i | i
COc1cccc(NP(=O)(Oc2ccccc2)Oc2ccccc2)c1 | i | 22.1 | i | i | i | i | i | i
COc1ccc2ccc(O)c(CN3CC=C(c4ccccc4)CC3)c2c1 | i | 23.2 | i | i | nt | i | i | 23.8
O=C(c1ccccc1)C1NC1c1ccccc1 (stereo not drawn) | i | nt | i | i | nt | i | nt | nt
